Source: ChEMBL document CHEMBL1938326, “Synthesis and in vitro and in vivo anticancer activity of novel phenylmethylene bis-isoxazolo[4,5-b]azepines” (Bioorg Med Chem Lett, 2012)
Converted amounts (≈) assume the structure as drawn. The source made the active and inactive calls. The rule behind the calls is not given here.

Columns and labels:
HeLa = assay: Cytotoxicity against human HeLa cells after 48 hrs by MTT assay; format: functional, cell-based
In short: (§1)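 Cells grown with 10% FBS, 1% L-glutamine and antibiotics at 37 °C, 5% CO₂. Seeded at 1 × 10⁵ cells/mL and incubated 24 h. Compounds added from DMSO stocks, final DMSO <1%, for 48 h. MTT (2.5 mg/mL) added for 2 h, then OD read at 490 nm. IC50 (50% reduction in OD versus untreated) taken from dose–response curves; three independent determinations.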

MCF7 = assay: Cytotoxicity against human MCF7 cells after 48 hrs by MTT assay; format: functional, cell-based; details: MCF7, 48 h; in short: as §1
[1] = Cytotoxicity against […] cells after 48 hrs by MTT assay; format: functional, cell-based; details: Mus musculus, Ehrlich; in short: as §1
[2] = Antitumor activity against […] cells xenografted in Swiss albino mouse assessed as packed cell volume at 5 mg/kg, ip qd administered for 9 days measured after 14 days (reference value: 2.8 +/- 0.5 ml); format: functional, Ehrlich; details: route intraperitoneal
Mus musculus [3] = assay: Toxicity in Swiss albino mouse xenografted with human EAC cells assessed as change in body weight at 5 mg/kg, ip qd administered for 9 days measured after 14 days (reference value: 12.2 +/- 0.8 g); format: organism-based, Ehrlich; design: dose 5 mg/kg, route intraperitoneal; details: in vivo, 336 h
Mus musculus [4] = assay: Protective effect on haemopoietic system in Swiss albino mouse xenografted with […] cells assessed as change in hemoglobin level at 10 mg/kg, ip qd administered for 9 days measured after 14 days (reference value: 5.8 +/- 0.7 g%); format: functional, Ehrlich; details: route intraperitoneal
In short: (§2)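 Swiss albino female mice (8 weeks, n = 10 per group) inoculated ip with EAC cells (0.2 mL of 2 × 10⁶ cells/mouse), then dosed daily for 9 days starting 24 h after inoculation. On day 14, hemoglobin, RBC, WBC and differential leukocyte counts were compared with uninoculated normal and EAC control groups; mean ± SEM.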

Mus musculus [5] = assay: Protective effect on haemopoietic system in Swiss albino mouse xenografted with […] cells assessed as change in neutrophils count at 10 mg/kg, ip qd administered for 9 days measured after 14 days (reference value: 73 +/- 1.3 %); format: functional, Ehrlich; details: route intraperitoneal; in short: as §2
[6] = Antitumor activity against […] cells xenografted in Swiss albino mouse assessed as increase in life span at 10 mg/kg, ip qd administered for 9 days; format: functional, Ehrlich; details: route intraperitoneal
In short: (§3)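 Female Swiss albino mice, 8 weeks old and 20–25 g, received 0.2 mL of 2 × 10⁶ EAC cells/mouse i.p. on day 0. Daily dosing started 24 h later and ran 9 days; controls received sterile saline i.p. After day-14 sacrifice of five per group, mortality was recorded daily for 30 days. MST = (first + last death day)/2; %ILS = [(MST treated/MST control) − 1] × 100.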

[7] = Antitumor activity against […] cells xenografted in Swiss albino mouse assessed as packed cell volume at 10 mg/kg, ip qd administered for 9 days measured after 14 days (reference value: 2.8 +/- 0.5 ml); format: functional, Ehrlich; details: route intraperitoneal
[8] = Antitumor activity against […] cells xenografted in Swiss albino mouse assessed as mean survival time at 5 mg/kg, ip qd administered for 9 days measured after 14 days (reference value: 13.7+/- 0.4 days); format: functional, Ehrlich; details: route intraperitoneal; in short: as §3
Mus musculus [9] = assay: Protective effect on haemopoietic system in Swiss albino mouse xenografted with […] cells assessed as change in neutrophils count at 5 mg/kg, ip qd administered for 9 days measured after 14 days (reference value: 73 +/- 1.3 %); format: functional, Ehrlich; details: route intraperitoneal; in short: as §2
Mus musculus [10] = assay: Protective effect on haemopoietic system in Swiss albino mouse xenografted with […] cells assessed as change in monocytes count at 5 mg/kg, ip qd administered for 9 days measured after 14 days (reference value: 2.4 +/- 0.1 %); format: functional, Ehrlich; details: route intraperitoneal; in short: as §2
Mus musculus [11] = assay: Protective effect on haemopoietic system in Swiss albino mouse xenografted with […] cells assessed as change in lymphocytes count at 10 mg/kg, ip qd administered for 9 days measured after 14 days (reference value: 23 +/- 0.6 %); format: functional, Ehrlich; details: route intraperitoneal; in short: as §2
Mus musculus [12] = assay: Protective effect on haemopoietic system in Swiss albino mouse xenografted with […] cells assessed as change in monocytes count at 10 mg/kg, ip qd administered for 9 days measured after 14 days (reference value: 2.4 +/- 0.1 %); format: functional, Ehrlich; details: route intraperitoneal; in short: as §2
Mus musculus [13] = assay: Protective effect on haemopoietic system in Swiss albino mouse xenografted with […] cells assessed as change in hemoglobin level at 5 mg/kg, ip qd administered for 9 days measured after 14 days (reference value: 5.8 +/- 0.7 g%); format: functional, Ehrlich; details: route intraperitoneal; in short: as §2
[14] = Antitumor activity against […] cells xenografted in Swiss albino mouse assessed as mean survival time at 10 mg/kg, ip qd administered for 9 days measured after 14 days (reference value: 13.7+/- 0.4 days); format: functional, Ehrlich; details: route intraperitoneal; in short: as §3
Mus musculus [15] = assay: Protective effect on haemopoietic system in Swiss albino mouse xenografted with […] cells assessed as RBC count at 5 mg/kg, ip qd administered for 9 days measured after 14 days; format: functional, organism-based; design: dose 5 mg/kg; details: Ehrlich; in short: as §2
Mus musculus [16] = assay: Protective effect on haemopoietic system in Swiss albino mouse xenografted with […] cells assessed as RBC count at 10 mg/kg, ip qd administered for 9 days measured after 14 days; format: functional, organism-based; design: dose 10 mg/kg; details: Ehrlich; in short: as §2
Mus musculus [17] = assay: Protective effect on haemopoietic system in Swiss albino mouse xenografted with […] cells assessed as WBC count at 5 mg/kg, ip qd administered for 9 days measured after 14 days; format: functional, organism-based; design: dose 5 mg/kg; details: Ehrlich; in short: as §2
Mus musculus [18] = assay: Protective effect on haemopoietic system in Swiss albino mouse xenografted with […] cells assessed as change in lymphocytes count at 5 mg/kg, ip qd administered for 9 days measured after 14 days (reference value: 23 +/- 0.6 %); format: functional, Ehrlich; details: route intraperitoneal; in short: as §2
Ehrlich [19] = assay: Antitumor activity against […] cells xenografted in Swiss albino mouse assessed as viable tumor cell count at 10 mg/kg, ip qd administered for 9 days measured after 14 days by trypan blue assay; format: functional, organism-based; design: dose 10 mg/kg
Mus musculus [20] = assay: Toxicity in Swiss albino mouse xenografted with […] cells assessed as change in body weight at 10 mg/kg, ip qd administered for 9 days measured after 14 days (reference value: 12.2 +/- 0.8 g); format: organism-based, Ehrlich; design: dose 10 mg/kg, route intraperitoneal; details: in vivo, 336 h
Mus musculus [21] = assay: Reduction in ascetic fluid volume in Swiss albino mouse xenografted with […] cells at 5 to 10 mg/kg, ip qd administered for 9 days measured after 14 days; format: functional, organism-based; details: Ehrlich
Mus musculus [22] = assay: Protective effect on haemopoietic system in Swiss albino mouse xenografted with […] cells assessed as WBC count at 10 mg/kg, ip qd administered for 9 days measured after 14 days; format: functional, organism-based; design: dose 10 mg/kg; details: Ehrlich; in short: as §2
[23] = Antitumor activity against […] cells xenografted in Swiss albino mouse assessed as increase in life span at 5 mg/kg, ip qd administered for 9 days; format: functional, Ehrlich; details: route intraperitoneal; in short: as §3
[24] = Antitumor activity against […] cells xenografted in Swiss albino mouse assessed as change in tumor volume at 10 mg/kg, ip qd administered for 9 days measured after 14 days (reference value: 12.1 +/- 0.9 ml); format: functional, Ehrlich; details: route intraperitoneal
[25] = Antitumor activity against […] cells xenografted in Swiss albino mouse assessed as change in tumor volume at 5 mg/kg, ip qd administered for 9 days measured after 14 days (reference value: 12.1 +/- 0.9 ml); format: functional, Ehrlich; details: route intraperitoneal
Ehrlich [26] = assay: Antitumor activity against […] cells xenografted in Swiss albino mouse assessed as viable tumor cell count at 5 mg/kg, ip qd administered for 9 days measured after 14 days by trypan blue assay; format: functional, organism-based; design: dose 5 mg/kg

Cc1ccc(C2CC(c3ccccc3)=Nc3c(C)noc3C2C(c2ccccc2)C2c3onc(C)c3N=C(c3ccccc3)CC2c2ccc(C)cc2)cc1 (centres undefined)
IC50 (HeLa): 53.3 µg/mL (≈ 73.9 µM) | IC50 (MCF7): 50.1 µg/mL (≈ 69.5 µM) | IC50 [1]: 51.6 µg/mL (≈ 71.6 µM)

Cc1noc2c1N=C(c1ccco1)CC(c1ccccc1)C2C(c1ccccc1)C1c2onc(C)c2N=C(c2ccco2)CC1c1ccccc1 (centres undefined)
Activity [2]: 2.1 mL | Activity (Mus musculus [3]): 10.6 g | Activity (Mus musculus [4]): 7.4 g% | IC50 (HeLa): 32.7 µg/mL (≈ 48.6 µM) | Activity (Mus musculus [5]): 49% | Activity [6]: 33.6% | Activity [7]: 1.6 mL | MSD [8]: 14.9 days | Activity (Mus musculus [9]): 63% | Activity (Mus musculus [10]): 2.1% | Activity (Mus musculus [11]): 46% | Activity (Mus musculus [12]): 1.7% | Activity (Mus musculus [13]): 6 g% | MSD [14]: 18.3 days | IC50 (MCF7): 35.9 µg/mL (≈ 53.4 µM) | Activity (Mus musculus [15]): Active | Activity (Mus musculus [16]): Active | Activity (Mus musculus [17]): Active | Activity (Mus musculus [18]): 29% | Activity (Ehrlich [19]): Active | Activity (Mus musculus [20]): 9.6 g | Activity (Mus musculus [21]): Active | Activity (Mus musculus [22]): Active | Activity [23]: 8.8% | Activity [24]: 8.5 mL | Activity [25]: 11 mL | IC50 [1]: 28.9 µg/mL (≈ 43 µM)

Cc1ccc(C(C2c3onc(C)c3N=C(c3ccccc3)CC2c2ccccc2)C2c3onc(C)c3N=C(c3ccccc3)CC2c2ccccc2)cc1 (centres undefined)
IC50 (HeLa): 38.4 µg/mL (≈ 54.3 µM) | IC50 (MCF7): 41.9 µg/mL (≈ 59.3 µM) | IC50 [1]: 48.2 µg/mL (≈ 68.2 µM)

COc1ccc(C(C2c3onc(C)c3N=C(c3ccccc3)CC2c2ccccc2)C2c3onc(C)c3N=C(c3ccccc3)CC2c2ccccc2)cc1 (centres undefined)
IC50 (HeLa): 65.9 µg/mL (≈ 91.2 µM) | IC50 (MCF7): 57.3 µg/mL (≈ 79.3 µM) | IC50 [1]: 41.9 µg/mL (≈ 58 µM)

Cc1noc2c1N=C(c1cccs1)CC(c1ccccc1)C2C(c1ccccc1)C1c2onc(C)c2N=C(c2cccs2)CC1c1ccccc1 (centres undefined)
Activity [2]: 1.8 mL | Activity (Mus musculus [3]): 8.3 g | Activity (Mus musculus [4]): 8.5 g% | IC50 (HeLa): 28.5 µg/mL (≈ 40.4 µM) | Activity (Mus musculus [5]): 36% | Activity [6]: 73.7% | Activity [7]: 1.1 mL | MSD [8]: 17.8 days | Activity (Ehrlich [26]): Active | Activity (Mus musculus [9]): 54% | Activity (Mus musculus [10]): 1.9% | Activity (Mus musculus [11]): 51% | Activity (Mus musculus [12]): 1.4% | Activity (Mus musculus [13]): 7.3 g% | MSD [14]: 23.8 days | IC50 (MCF7): 24.1 µg/mL (≈ 34.2 µM) | Activity (Mus musculus [15]): Active | Activity (Mus musculus [16]): Active | Activity (Mus musculus [17]): Active | Activity (Mus musculus [18]): 35% | Activity (Ehrlich [19]): Active | Activity (Mus musculus [20]): 6.7 g | Activity (Mus musculus [21]): Active | Activity (Mus musculus [22]): Active | Activity [23]: 29.9% | Activity [24]: 4.9 mL | Activity [25]: 7.3 mL | IC50 [1]: 26.1 µg/mL (≈ 37 µM)

COc1ccc(C2CC(c3ccccc3)=Nc3c(C)noc3C2C(c2ccccc2)C2c3onc(C)c3N=C(c3ccccc3)CC2c2ccc(OC)cc2)cc1 (centres undefined)
IC50 (HeLa): 45.6 µg/mL (≈ 60.6 µM) | IC50 (MCF7): 53.8 µg/mL (≈ 71.5 µM) | IC50 [1]: 40.1 µg/mL (≈ 53.3 µM)

Cc1noc2c1N=C(c1ccc(Cl)cc1)CC(c1ccccc1)C2C(c1ccccc1)C1c2onc(C)c2N=C(c2ccc(Cl)cc2)CC1c1ccccc1 (centres undefined)
IC50 (HeLa): 60.2 µg/mL (≈ 79 µM) | IC50 (MCF7): 61.1 µg/mL (≈ 80.2 µM) | IC50 [1]: 58.5 µg/mL (≈ 76.8 µM)

Cc1noc2c1N=C(c1ccccc1)CC(c1ccccc1)C2C(c1ccc(Cl)cc1)C1c2onc(C)c2N=C(c2ccccc2)CC1c1ccccc1 (centres undefined)
IC50 (HeLa): 55.9 µg/mL (≈ 76.9 µM) | IC50 (MCF7): 59 µg/mL (≈ 81.1 µM) | IC50 [1]: 60.4 µg/mL (≈ 83 µM)

Cc1ccc(C2=Nc3c(C)noc3C(C(c3ccccc3)C3c4onc(C)c4N=C(c4ccc(C)cc4)CC3c3ccccc3)C(c3ccccc3)C2)cc1 (centres undefined)
IC50 (HeLa): 55.1 µg/mL (≈ 76.4 µM) | IC50 (MCF7): 55.9 µg/mL (≈ 77.5 µM) | IC50 [1]: 50.1 µg/mL (≈ 69.5 µM)

Cc1noc2c1N=C(c1ccccc1)CC(c1ccccc1)C2C(c1ccccc1)C1c2onc(C)c2N=C(c2ccccc2)CC1c1ccccc1 (centres undefined)
IC50 (HeLa): 68.7 µg/mL (≈ 99.2 µM) | IC50 (MCF7): 68.9 µg/mL (≈ 99.4 µM) | IC50 [1]: 66.5 µg/mL (≈ 96 µM)
